# Compounds with a hit are over-represented: about 0.57% of the library has one in this group of screens.
# sEH inhibitor: soluble epoxide hydrolase inhibitors, primary screen, biochemical, human sEH; Bifunctional epoxide hydrolase 2 (Homo sapiens), P34913; recombinant human sEH enzymatic activity assay; inhibition, % at 2 µM; actives 0.34% (n = 91,000); in the data active = inhibition above about 80%
# AP ELISA ortho: alternative complement pathway inhibitors, primary screen, biochemical, ELISA, human serum, orthogonally pooled compounds; LPS-coated ELISA, C3 deposition; tested in compound mixtures; inhibition, % at 5 µM; actives 0.08% (n = 62,000);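 active = inhibition above 30% in each of the two pooled mixtures holding the compound, so the lower value exceeds 30%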
#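 Test system – human serum alternative complement pathway, C3 deposition on LPS-coated wells · Buffer or medium – diluted human serum in Mg2+-EGTA GVB++ · Compound dosing – 5 µM each compound, pools of ten, 50 µM per pool · Schedule – 1 h serum-compound exposure at 37 °C · Measured by – Anti-C3 ELISA, OD 450 nm · Read-out basis – percent inhibition of C3 deposition onto LPS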
# BAP1 block: inhibitors of BAP1 deubiquitinase, primary screen, biochemical, Ub-AMC fluorescence, kinetic; calls only at 20 µM; Ubiquitin carboxyl-terminal hydrolase BAP1 (Homo sapiens), Q92560; actives 0.48% (n = 72,000); recombinant BAP1, Ub-AMC hydrolysis fluorescence kinetic; hits give low values;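 active = activity remaining at or below 50% of control, provided the compound also passes the data quality filters; inactive = the rest, including low values that fail the filters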
# Target sequence (Q92560 whole entry, looked up): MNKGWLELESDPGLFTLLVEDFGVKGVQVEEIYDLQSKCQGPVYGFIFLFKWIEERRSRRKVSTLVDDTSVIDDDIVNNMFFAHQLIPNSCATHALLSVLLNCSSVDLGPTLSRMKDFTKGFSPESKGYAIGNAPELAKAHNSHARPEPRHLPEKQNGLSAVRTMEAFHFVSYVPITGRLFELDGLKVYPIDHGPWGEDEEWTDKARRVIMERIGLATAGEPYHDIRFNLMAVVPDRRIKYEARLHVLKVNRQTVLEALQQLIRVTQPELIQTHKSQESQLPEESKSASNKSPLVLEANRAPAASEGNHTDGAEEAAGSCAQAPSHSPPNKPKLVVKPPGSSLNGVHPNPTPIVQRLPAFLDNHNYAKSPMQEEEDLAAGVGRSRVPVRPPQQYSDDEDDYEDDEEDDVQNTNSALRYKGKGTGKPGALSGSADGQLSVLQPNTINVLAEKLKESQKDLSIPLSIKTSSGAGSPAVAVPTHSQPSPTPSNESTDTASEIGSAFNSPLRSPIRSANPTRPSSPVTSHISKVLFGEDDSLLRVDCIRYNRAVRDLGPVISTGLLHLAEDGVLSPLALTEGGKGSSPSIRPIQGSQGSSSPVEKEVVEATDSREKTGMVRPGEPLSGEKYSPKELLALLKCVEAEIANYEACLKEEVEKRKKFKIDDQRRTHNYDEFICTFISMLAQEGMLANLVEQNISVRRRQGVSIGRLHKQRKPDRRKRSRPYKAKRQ
# sEH act: soluble epoxide hydrolase activators, primary screen, biochemical, human sEH. Bifunctional epoxide hydrolase 2 (Homo sapiens), P34913. purified human sEH enzymatic activity, activator screen. activation, % at 2 µM. actives 0.04% (n = 91,000). AID 717, 2007; in the data active = activation above about 37%
# A number is an active result; n = inactive; x = not tested or not shown; + = active, no number.
SMILES,sEH inhibitor,AP ELISA ortho,BAP1 block,sEH act
O=C(Oc1ccc(-c2nc3ccc([N+](=O)[O-])cc3[nH]2)cc1)C1CCCCC1,x,x,n,x
Cc1ccc(Cn2ncc3c(N4CCOCC4)ncnc32)cc1,n,x,n,n
CCC(=O)N1CCc2cc(S(=O)(=O)CCC(=O)NCCC3=CCCCC3)ccc21,86,n,n,n
COc1ccc(-c2cc(C(F)(F)F)n3nc(C(=O)NCc4ccco4)c(Cl)c3n2)cc1,n,x,x,n
COc1ccc(-c2coc3cc(O)ccc3c2=O)cc1OC,n,n,n,n
CCC(C)[C@H](NC(=O)NC1CCN(Cc2ccccc2)CC1)C(=O)OC (stereo not given in full),n,x,x,n
O=C(Nc1ccc2c(c1)C(=O)N(c1cccc(O)c1)C2=O)c1ccc(Br)cc1,x,x,n,x
O=C(NCc1ccco1)c1ccccc1NS(=O)(=O)c1ccc(Br)s1,n,x,x,n
O=C(CN1C(=O)c2ccccc2S1(=O)=O)Nc1ccc(S(=O)(=O)N2CCCCC2)cc1,83,n,n,n
Cc1cc2cc(CNC(=O)NC3CCCCC3)ccc2[nH]1,90,x,n,n
CCC(C)[C@H](NC(=O)NCc1ccccc1Cl)C(=O)OC (stereo not given in full),95,n,n,n
CN1C(=O)c2ccc(C(=O)NC3CCCCC3)cc2C1=O,n,41,n,n
Cc1nc2cc(NC(=O)NCCC3=CCCCC3)ccc2o1,81,n,n,n
O=C(NCc1ccccc1F)C1CCN(C(=O)NCc2ccccc2)CC1,n,33,n,n
Cc1cc(C)cc(NC(=O)Nc2ccc3c(c2)N(C)C(=O)CS3)c1,n,x,x,n
COc1ccc2nc(NC(=O)c3ccccc3F)sc2c1,x,x,n,x
CC1=C(C(=O)OC(C)C)C(c2coc3ccc(Cl)cc3c2=O)C2=C(CCCC2=O)N1 (stereo not given),x,x,n,x
CCc1ccc(NC(=O)Nc2ccc3c(c2)N(C)C(=O)CS3)cc1,91,x,x,n
Cc1cc2nc(-c3ccc(SCC(=O)N4CCc5ccccc54)nc3)[nH]c2cc1C,85,x,x,n
O=C(CCC1CCCCC1)NNC(=O)NC12CC3CC(CC(C3)C1)C2,84,x,x,n
COc1ccc(OC)c(C2/C(=C(\O)c3ccc4c(c3)OCCO4)C(=O)C(=O)N2CCCN(C)C)c1 (stereo not given),x,n,n,x
CC(=O)Nc1cccc(NC(=O)c2ccccc2Br)c1,x,x,n,x
Cc1ccc(S(=O)(=O)C(C#N)c2nc3ccccc3nc2N2CCCCC2)cc1 (stereo not given),x,n,n,x
Cc1ccccc1OCCCC(=O)Nc1ccc(Br)cc1,93,x,x,n
CCn1c(=O)c2cc(C(=O)N3CCN(C(=O)c4ccco4)CC3)sc2c2ccccc21,x,n,+,x
SMILES,sEH inhibitor,AP ELISA ortho,BAP1 block,sEH act
Cc1nn(-c2ccccc2)c2sc(C(=O)OCn3nnc4ccccc4c3=O)cc12,x,x,+,x
CCOC(=O)c1c(NC(=O)CSc2nnc(Cc3ccccc3)o2)sc(C(C)=O)c1C,n,x,x,n
Brc1ccc2nc(Nc3ccccn3)nc(-c3ccccc3)c2c1,x,x,n,x
CC1CCN(S(=O)(=O)c2ccc(C(C)(C)C)cc2)CC1,x,x,n,x
CCOc1cc(C(=O)Nc2cccc3c2C(=O)c2ccccc2C3=O)cc(OCC)c1OCC,x,x,n,x
COc1ccccc1C(=O)Nc1cccc2c1C(=O)c1ccccc1C2=O,x,x,n,x
O=C(NCc1ccccc1Cl)c1ccc(Cn2cc(C(F)(F)F)ccc2=O)cc1,88,x,x,n
O=[N+]([O-])c1ccccc1Oc1cccc(Oc2ccccc2[N+](=O)[O-])c1,x,x,n,x
CCN1C(=O)NC(c2ccccc2[N+](=O)[O-])C(C(=O)OC2CCCCC2)=C1C (stereo not given),x,x,n,x
CC(C)=CCC/C(C)=C/CC/C(C)=C/CSc1ccccc1C(=O)O,x,x,+,x
O=C(Cc1ccc(Cl)cc1)Nc1ccc(N2CCN(C(=O)c3ccco3)CC2)c(Cl)c1,86,n,x,n
O=C(CSc1nc(-c2ccco2)cc(C(F)(F)F)n1)N1CCN(c2ccc(Cl)cc2)CC1,n,x,x,n
CCOc1ccc(NC(=O)NCC2CCN(c3ccc(OC)cc3)C2)cc1 (stereo not given),88,x,x,n
O=C(NC1CC2CCCC(C1)N2C1CC1)NC12CC3CC(CC(C3)C1)C2 (stereo not given),99,n,n,n
CCC(O)(CC)C12CC3CC(CC(C3)C1)C2,x,x,n,x
Cc1c(Cl)c([N+](=O)[O-])nn1Cc1ccc(C(=O)N/N=C\c2cccc(Br)c2)o1,96,x,x,n
CCN(CC)CCCN1C(=O)C(=O)/C(=C(/O)c2ccc3c(c2)OCCO3)C1c1ccc(C)o1 (stereo not given),x,n,+,x
CCC(C)c1ccc(NC(=O)c2cccs2)cc1 (stereo not given),90,x,x,n
O=C(Nc1ccccc1)Nc1ccc(S(=O)(=O)N2CCCCC2)cc1,92,n,n,n
Oc1cc(O)cc(/C=C/c2ccc(O)c(O)c2)c1,x,x,+,x
COc1ccc(/C=N/N=C/c2ccc(OC)c(O)c2)cc1O,n,x,x,n
CCc1c(C)nc2ncnn2c1N1CCC(C(=O)Nc2ccc(C)cc2)CC1,83,n,n,n
CCCC(=O)Nn1cnc2c(c1=O)C1(CCCCC1)Cc1ccccc1-2,99,x,x,n
O=C(O)c1ccc(N2C(=O)C3ON(c4ccccc4)C(c4ccccc4F)C3C2=O)cc1 (stereo not given),n,n,n,44
CN(C)/C=N/c1ncc(C(=O)c2ccc3ccccc3c2)s1,n,x,x,48
SMILES,sEH inhibitor,AP ELISA ortho,BAP1 block,sEH act
Cc1ccc(C(=O)CSc2nc3sc(C)c(C)c3c(=O)[nH]2)cc1C,x,x,n,x
Cc1ccc(NC(=O)COc2ccc([N+](=O)[O-])cc2)c(Br)c1,x,x,n,x
CCc1ccc(S(=O)(=O)N(C(=O)c2cccc([N+](=O)[O-])c2)c2ccc3oc(C)c(C(C)=O)c3c2)cc1,x,x,n,x
COc1ccccc1NS(=O)(=O)c1cccc(C(=O)N/N=C(\C)c2ccc(-n3ccnc3)cc2)c1,82,x,x,n
CC(C)(C)C(=O)/C=C(\N)c1ccncc1,n,40,n,n
CC(NC(=O)CSc1nnc(-c2cccc(S(=O)(=O)N3CCCCC3)c2)o1)C12CC3CC(CC(C3)C1)C2 (stereo not given),93,x,x,n
COc1cccc2cc(-c3nc4ccccc4[nH]3)c(=Nc3cccc(C)c3)oc12,x,x,n,x
COC(=O)c1ccc(OCC(=O)c2ccc(O)cc2O)cc1,x,n,n,x
Clc1cccc(CSc2nnc(-c3cccnc3)n2Cc2ccco2)c1,n,37,n,n
N#CC(c1nc2ccccc2nc1N1CCCCC1)S(=O)(=O)c1ccc(Cl)cc1 (stereo not given),x,n,+,x
O=C(NCc1ccc(N2CCCC2=O)cc1)NC1CCCCC1,80,n,n,n
Cc1cc(C)cc(N(CC(=O)NC2CCCCC2)C(=O)c2ccc(C)s2)c1,n,x,x,n
Cc1ccc(NC(=O)CCCCCN2C(=O)c3ccccc3C2=O)c(Br)c1,x,x,n,x
CCc1ccc(NC(=O)CSc2nnc(COc3ccc4c(c3)CCCC4)o2)cc1,n,x,x,n
CCN(CCNC(=O)Nc1ccc(Cl)cc1)c1ccccc1,86,n,n,n
O=C(NC12CC3CC(CC(C3)C1)C2)N1CC2Cc3cccc(=O)n3C(C2)C1 (stereo not given),86,n,n,n
